One data set concerns Liver microsomes. The data set can be described thus: Intrinsic clearance in human liver microsomes. It counts as ADME, Microsome. A digest of the protocol:
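Intrinsic clearance measured in human liver microsomes; expressed as ml/min/g liver.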
A general note: Microsomes from liver hold many membrane-bound enzymes, among them those of drug oxidation.

Data set [1] in a line: Ratio of drug level in brain to blood in rat at 0.5 mg/kg, iv after 1 hr. The data set is classed as ADME, organism-based. The arrangement: dose 0.5 mg/kg, route intravenous. The essentials: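 Male rats given 0.5 mg/kg iv; brain and blood levels sampled 1 h after dosing and expressed as brain/blood partition.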

Consider 22 compounds from ChEMBL document CHEMBL1287671, “Design, synthesis and SAR of a novel series of benzimidazoles as potent NPY Y5 antagonists” (Bioorg Med Chem Lett, 2010).

A word on the Kp: it is tissue or fluid exposure divided by exposure in the circulation.

In the data set on Liver microsomes, `O=C(Nc1nc(-c2ccccn2)cs1)N1CCC2(CC1)CN(c1ccccc1)C(=O)O2` had a CL of 0.6 mL/min/g. For the same compound, the Kp at 1 h in data set [1] was below 0.1. As for `O=C1OC2(CCN(c3nc4cc(Br)ccc4[nH]3)CC2)CN1c1ccccc1`, the CL with Liver microsomes came to 2.5 mL/min/g.

For `O=C1OC2(CCN(c3nc4cc(F)ccc4[nH]3)CC2)CN1c1ccccc1`, in the data set with Liver microsomes, the CL was 7 mL/min/g.

As for `O=C1OC2(CCN(c3nc4cc(-c5ccc(F)cc5)ccc4[nH]3)CC2)CN1c1ccccc1`, the CL with Liver microsomes was 7 mL/min/g. Turning to `O=C1OC2(CCN(c3nc4cc(OC(F)(F)F)ccc4[nH]3)CC2)CN1c1ccccc1`, the CL with Liver microsomes turned out to be 0.5 mL/min/g. The concentration ratio (Kp) at 1 h in data set [1] is 0.3.

With `O=C1O[C@]2(CC[C@H](c3nc4ccc(OC(F)(F)F)cc4[nH]3)CC2)CN1c1ccccc1`, the CL in the data set with Liver microsomes was 0.5 mL/min/g. Moreover, the Kp at 1 h in data set [1] is 0.6. For `O=C1O[C@]2(CC[C@H](c3nc4cc(OC(F)(F)F)ccc4[nH]3)CC2)CN1c1ccccc1F`, in that order: 0.5 mL/min/g and 0.8.

As to `O=C1O[C@]2(CC[C@H](c3nc4cc(OC(F)(F)F)ccc4[nH]3)CC2)CN1c1ccc(F)cc1`, the CL in the data set on Liver microsomes stood at 0.5 mL/min/g. Still for that read-out and setting: the figure for `Cc1ccccc1N1C[C@]2(CC[C@@H](c3nc4ccc(OC(F)(F)F)cc4[nH]3)CC2)OC1=O` is 0.5 mL/min/g. Still for that read-out and setting: the figure for `O=C1O[C@]2(CC[C@H](c3nc4ccc(OC(F)(F)F)cc4[nH]3)CC2)CN1c1ccccc1Cl` is 0.5 mL/min/g.

As for `O=C1O[C@]2(CC[C@H](c3nc4cc(OC(F)(F)F)ccc4[nH]3)CC2)CN1c1ccccn1`, the CL in the data set on Liver microsomes came to 0.5 mL/min/g. In addition, the concentration ratio (Kp) at 1 h in data set [1] was determined as 0.5. Take `Cc1cccc(N2C[C@]3(CC[C@@H](c4nc5ccc(OC(F)(F)F)cc5[nH]4)CC3)OC2=O)n1`: the CL in the data set on Liver microsomes worked out at 0.6 mL/min/g. Still for that read-out and setting: under `Cc1ncccc1N1C[C@]2(CC[C@@H](c3nc4ccc(OC(F)(F)F)cc4[nH]3)CC2)OC1=O` stands 0.6 mL/min/g; under `O=C1O[C@]2(CC[C@H](c3nc4ccc(OC(F)(F)F)cc4[nH]3)CC2)CN1c1cccc(F)n1`, 0.5 mL/min/g. On the same count and under the same terms, under `O=C1O[C@]2(CC[C@H](c3nc4cc(OC(F)(F)F)ccc4[nH]3)CC2)CN1c1cccnc1` stands 0.5 mL/min/g.

In the data set with Liver microsomes, `O=C1O[C@]2(CC[C@H](c3nc4cc(C(F)(F)F)ccc4[nH]3)CC2)CN1c1ccccc1` returned a CL of 0.5 mL/min/g. The partition ratio (Kp) at 1 h in data set [1] was found to be 0.3.

Compound `O=C1O[C@]2(CC[C@H](c3nc4cc(C(F)(F)F)ccc4[nH]3)CC2)CN1c1ccccn1` returned a CL in the data set on Liver microsomes of 0.5 mL/min/g. On to `N#Cc1ccc2nc([C@H]3CC[C@]4(CC3)CN(c3ccccc3)C(=O)O4)[nH]c2c1`, for which the CL in the data set on Liver microsomes turned out to be 0.5 mL/min/g. For the same compound, the Kp at 1 h in data set [1] is below 0.03.

`N#Cc1ccc2[nH]c([C@H]3CC[C@]4(CC3)CN(c3ccc(F)cc3)C(=O)O4)nc2c1` registered a CL with Liver microsomes of 0.5 mL/min/g.

`N#Cc1ccc2nc([C@H]3CC[C@]4(CC3)CN(c3ccccn3)C(=O)O4)[nH]c2c1` registered a CL in the data set with Liver microsomes of 15 mL/min/g. In the data set on Liver microsomes, `O=C1OC2(CCN(c3nc4cc(C(F)(F)F)ccc4[nH]3)CC2)CN1c1ccccc1` had a CL of 0.5 mL/min/g. Further, in data set [1], the Kp at 1 h was 0.2. `O=C1OC2(CCN(c3nc4ccccc4[nH]3)CC2)CN1c1ccccc1` displayed a CL with Liver microsomes of 9.8 mL/min/g.
